Test results published in ChEMBL document CHEMBL2321826, “Synthesis and antibacterial evaluation of rhodanine-based 5-aryloxy pyrazoles against selected methicillin resistant and quinolone-resistant Staphylococcus aureus (MRSA and QRSA)” (Eur J Med Chem, 2013).
In brackets after ≈: the same amount, converted by molar mass.

Assays:
Format in all cases: functional
[1] = system: Staphylococcus aureus; assay: Antibacterial activity against quinolone-resistant Staphylococcus aureus CCARM 3519 assessed as bacterial growth inhibition measured during 24 hrs incubation at 37 degC by two-fold serial dilution technique; conditions: CCARM 3519, 24 h
In short: (§1)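 Clinical isolates grown to mid-log phase in Mueller-Hinton broth, diluted 1000-fold, inoculated at 10⁵ CFU/mL in MHB in 96-well microtiter plates. Two-fold serial dilutions gave final concentrations of […]. Oxacillin and norfloxacin were the positive controls. Growth was read as absorbance at 650 nm. MIC is the lowest concentration giving complete growth inhibition.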

[2] = system: Staphylococcus aureus; assay: Antibacterial activity against methicillin-resistant Staphylococcus aureus CCARM 3167 assessed as bacterial growth inhibition measured during 24 hrs incubation at 37 degC by two-fold serial dilution technique; conditions: CCARM 3167, 24 h; in short: as §1
[3] = system: Staphylococcus aureus; assay: Antibacterial activity against methicillin-resistant Staphylococcus aureus CCARM 3506 assessed as bacterial growth inhibition measured during 24 hrs incubation at 37 degC by two-fold serial dilution technique; conditions: CCARM 3506, 24 h; in short: as §1
[4] = system: Staphylococcus aureus; assay: Antibacterial activity against quinolone-resistant Staphylococcus aureus CCARM 3505 assessed as bacterial growth inhibition measured during 24 hrs incubation at 37 degC by two-fold serial dilution technique; conditions: CCARM 3505, 24 h; in short: as §1

| Compound | MIC [1] [µg/mL] | MIC [2] [µg/mL] | MIC [3] [µg/mL] | MIC [4] [µg/mL] |
| --- | --- | --- | --- | --- |
| CCC(C)[C@@H](C(=O)O)N1C(=O)/C(=C/c2c(C)nn(-c3ccccc3)c2Cl)SC1=S (stereo partly specified) | 32 (≈ 71.1 µM) | 16 (≈ 35.6 µM) | 32 (≈ 71.1 µM) | 16 (≈ 35.6 µM) |
| Cc1nn(-c2ccccc2)c(Cl)c1/C=C1\SC(=S)N([C@@H](CC(C)C)C(=O)O)C1=O | 32 (≈ 71.1 µM) | 16 (≈ 35.6 µM) | 32 (≈ 71.1 µM) | 32 (≈ 71.1 µM) |
| CCC(C)[C@@H](C(=O)O)N1C(=O)/C(=C/c2c(C)nn(-c3ccccc3)c2Oc2ccccc2Cl)SC1=S (stereo partly specified) | 4 (≈ 7.38 µM) | 2 (≈ 3.69 µM) | 4 (≈ 7.38 µM) | 4 (≈ 7.38 µM) |
| CCC(C)[C@@H](C(=O)O)N1C(=O)/C(=C/c2c(C)nn(-c3ccccc3)c2Oc2cccc(Cl)c2)SC1=S (stereo partly specified) | 8 (≈ 14.8 µM) | 4 (≈ 7.38 µM) | 8 (≈ 14.8 µM) | 8 (≈ 14.8 µM) |
| CCC(C)[C@@H](C(=O)O)N1C(=O)/C(=C/c2c(C)nn(-c3ccccc3)c2Oc2ccc(Cl)cc2)SC1=S (stereo partly specified) | 4 (≈ 7.38 µM) | 2 (≈ 3.69 µM) | 4 (≈ 7.38 µM) | 4 (≈ 7.38 µM) |
| CCC(C)[C@@H](C(=O)O)N1C(=O)/C(=C/c2c(C)nn(-c3ccccc3)c2Oc2ccc(F)cc2)SC1=S (stereo partly specified) | 8 (≈ 15.2 µM) | 2 (≈ 3.8 µM) | 4 (≈ 7.61 µM) | 8 (≈ 15.2 µM) |
| CCC(C)[C@@H](C(=O)O)N1C(=O)/C(=C/c2c(C)nn(-c3ccccc3)c2Oc2ccc(Br)cc2)SC1=S (stereo partly specified) | 2 (≈ 3.41 µM) | 2 (≈ 3.41 µM) | 2 (≈ 3.41 µM) | 2 (≈ 3.41 µM) |
| CCC(C)[C@@H](C(=O)O)N1C(=O)/C(=C/c2c(C)nn(-c3ccccc3)c2Oc2ccc3ccccc3c2)SC1=S (stereo partly specified) | 2 (≈ 3.59 µM) | 2 (≈ 3.59 µM) | 2 (≈ 3.59 µM) | 2 (≈ 3.59 µM) |
| CCC(C)[C@@H](C(=O)O)N1C(=O)/C(=C/c2c(C)nn(-c3ccccc3)c2Oc2ccccc2)SC1=S (stereo partly specified) | 4 (≈ 7.88 µM) | 4 (≈ 7.88 µM) | 4 (≈ 7.88 µM) | 8 (≈ 15.8 µM) |
| CCC(C)[C@@H](C(=O)O)N1C(=O)/C(=C/c2c(C)nn(-c3ccccc3)c2Oc2ccccc2C)SC1=S (stereo partly specified) | 4 (≈ 7.67 µM) | 2 (≈ 3.83 µM) | 4 (≈ 7.67 µM) | 4 (≈ 7.67 µM) |
| CCC(C)[C@@H](C(=O)O)N1C(=O)/C(=C/c2c(C)nn(-c3ccccc3)c2Oc2cccc(C)c2)SC1=S (stereo partly specified) | 2 (≈ 3.83 µM) | 2 (≈ 3.83 µM) | 4 (≈ 7.67 µM) | 4 (≈ 7.67 µM) |
| CCC(C)[C@@H](C(=O)O)N1C(=O)/C(=C/c2c(C)nn(-c3ccccc3)c2Oc2ccc(C)cc2)SC1=S (stereo partly specified) | 4 (≈ 7.67 µM) | 2 (≈ 3.83 µM) | 4 (≈ 7.67 µM) | 4 (≈ 7.67 µM) |
| CCC(C)[C@@H](C(=O)O)N1C(=O)/C(=C/c2c(C)nn(-c3ccccc3)c2Oc2ccc(C)cc2C)SC1=S (stereo partly specified) | 2 (≈ 3.73 µM) | 2 (≈ 3.73 µM) | 2 (≈ 3.73 µM) | 2 (≈ 3.73 µM) |
| CCC(C)[C@@H](C(=O)O)N1C(=O)/C(=C/c2c(C)nn(-c3ccccc3)c2Oc2cccc(C(F)(F)F)c2)SC1=S (stereo partly specified) | 8 (≈ 13.9 µM) | 4 (≈ 6.95 µM) | 8 (≈ 13.9 µM) | 8 (≈ 13.9 µM) |
| CCC(C)[C@@H](C(=O)O)N1C(=O)/C(=C/c2c(C)nn(-c3ccccc3)c2Oc2ccc(OC)cc2)SC1=S (stereo partly specified) | 4 (≈ 7.44 µM) | 4 (≈ 7.44 µM) | 4 (≈ 7.44 µM) | 4 (≈ 7.44 µM) |
| CCC(C)[C@@H](C(=O)O)N1C(=O)/C(=C/c2c(C)nn(-c3ccccc3)c2Oc2ccccc2OC)SC1=S (stereo partly specified) | 16 (≈ 29.8 µM) | 16 (≈ 29.8 µM) | 16 (≈ 29.8 µM) | 16 (≈ 29.8 µM) |
| Cc1nn(-c2ccccc2)c(Oc2ccc(Cl)cc2Cl)c1/C=C1\SC(=S)N([C@@H](CC(C)C)C(=O)O)C1=O | 4 (≈ 6.94 µM) | 4 (≈ 6.94 µM) | 4 (≈ 6.94 µM) | 4 (≈ 6.94 µM) |
| Cc1ccc(Oc2c(/C=C3\SC(=S)N([C@@H](CC(C)C)C(=O)O)C3=O)c(C)nn2-c2ccccc2)c(C)c1 | 4 (≈ 7.47 µM) | 4 (≈ 7.47 µM) | 4 (≈ 7.47 µM) | 4 (≈ 7.47 µM) |
| Cc1nn(-c2ccccc2)c(Cl)c1/C=C1\SC(=S)N(CC(=O)O)C1=O | > 64 | > 64 | > 64 | > 64 |
| Cc1nn(-c2ccccc2)c(Cl)c1/C=C1\SC(=S)N([C@H](C(=O)O)C(C)C)C1=O | 32 (≈ 73.4 µM) | 16 (≈ 36.7 µM) | 32 (≈ 73.4 µM) | 32 (≈ 73.4 µM) |
| Cc1nn(-c2ccccc2)c(Oc2cccc(C(F)(F)F)c2)c1/C=C1\SC(=S)N(CC(=O)O)C1=O | 32 (≈ 61.6 µM) | 16 (≈ 30.8 µM) | 32 (≈ 61.6 µM) | 32 (≈ 61.6 µM) |
| COc1ccc(Oc2c(/C=C3\SC(=S)N(CC(=O)O)C3=O)c(C)nn2-c2ccccc2)cc1 | > 64 | > 64 | > 64 | > 64 |
| COc1ccccc1Oc1c(/C=C2\SC(=S)N(CC(=O)O)C2=O)c(C)nn1-c1ccccc1 | > 64 | > 64 | > 64 | > 64 |
| Cc1nn(-c2ccccc2)c(Oc2c(Cl)cccc2Cl)c1/C=C1\SC(=S)N([C@H](C(=O)O)C(C)C)C1=O | 16 (≈ 28.4 µM) | 8 (≈ 14.2 µM) | 16 (≈ 28.4 µM) | 8 (≈ 14.2 µM) |
